The record followed here is ChEMBL document CHEMBL1157613, “Salicylic acid based small molecule inhibitor for the oncogenic Src homology-2 domain containing protein tyrosine phosphatase-2 (SHP2)” (J Med Chem, 2010).

The species named for one experiment is Mus musculus. The experiment can be described thus: Antiproliferative activity against GM-CSF-stimulated C57/BL6 mouse low density BM-MNC expressing SHP2 E76K mutant assessed as inhibition of hyperproliferation at 10 uM after 16 hrs by [3H]thymidine incorporation assay. Type of experiment: functional. The settings on record: C57Bl/6. In short, it runs like this: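 Marrow low-density mononuclear cells from C57Bl/6 mice (Ficoll), prestimulated 24 h with SCF, G-CSF, Tpo (100 ng/mL), retrovirally transduced 48 h with wild-type SHP2, D61Y or E76K, EGFP-sorted. Starved 4 h in 0.2% BSA; 5 × 10^4 cells cultured 16 h in GM-CSF 0-1 ng/mL ± 10 μM compound, then pulsed with 1.0 μCi [3H]thymidine for 6-8 h; counts per minute; n = 3.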
For orientation: Uptake of a labelled nucleoside into DNA is a usual measure of proliferation.

The target of experiment [1] is T1, Tyrosine-protein phosphatase non-receptor type 11 (Mus musculus) (UniProt P35235).
T1 sequence (whole entry): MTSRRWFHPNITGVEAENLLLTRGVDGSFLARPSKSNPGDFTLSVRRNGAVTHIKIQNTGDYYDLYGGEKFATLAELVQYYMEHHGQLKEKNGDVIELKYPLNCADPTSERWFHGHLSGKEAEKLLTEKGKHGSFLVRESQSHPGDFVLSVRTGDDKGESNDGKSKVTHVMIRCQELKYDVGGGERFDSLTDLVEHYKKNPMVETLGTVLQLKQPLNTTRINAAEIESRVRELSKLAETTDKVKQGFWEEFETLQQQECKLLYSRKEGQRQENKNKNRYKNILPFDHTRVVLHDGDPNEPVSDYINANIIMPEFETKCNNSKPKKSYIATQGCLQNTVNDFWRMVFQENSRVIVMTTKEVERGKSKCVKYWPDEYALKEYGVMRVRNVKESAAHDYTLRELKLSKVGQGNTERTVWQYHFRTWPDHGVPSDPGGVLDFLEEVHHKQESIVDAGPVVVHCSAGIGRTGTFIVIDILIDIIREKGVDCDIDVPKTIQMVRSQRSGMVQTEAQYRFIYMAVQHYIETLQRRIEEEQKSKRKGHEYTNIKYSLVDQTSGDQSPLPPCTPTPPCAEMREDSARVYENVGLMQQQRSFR
The experiment can be described thus: Inhibition of SHP2-dependent ERK1/2 activation in EGF-stimulated mouse NIH/3T3 cells assessed as phosphorylated ERK1/2 level at 10 uM treated for 3 hrs before EGF challenge measured after 60 mins of EGF stimulation by immunoblot analysis. Type of experiment: cell-based. Conditions: NIH3T3. Background: A western blot detects proteins with antibodies after separation by electrophoresis.

The source made the active and inactive calls. The rule behind the calls is not given here.

For `Cn1c(-c2ccccc2)c(-c2cn(CCC(=O)Nc3ccc(-c4ccccc4)cc3)nn2)c2cc(C(=O)O)c(O)cc21`, in the experiment filed under Mus musculus, the result was Active. In addition, in experiment [1], the inhibition result was “Active”.
